# Active and inactive are the calls of the source. No cut-off for these calls is given here.
# Assays:
# [1] = biological target: Histamine H2 receptor (Homo sapiens) (UniProt P25021); assay: Agonist activity at recombinant human H2 receptor expressed in CHOK1 cells assessed as increase in cAMP accumulation at 10 uM measured after 30 mins by HTRF assay relative to control; format: functional, cell-based
# [2] = biological target: High affinity choline transporter 1 (Homo sapiens, UniProt Q9GZV3); assay: Displacement of [3H]hemicholinium-3 from recombinant human choline transporter after 60 mins by scintillation counting method
# [3] = Renal clearance in dog at 0.3 mg/kg, iv via infusion for 0.5 hrs; format: ADME, organism-based, Canis lupus familiaris, Kidney; details: in vivo
# [4] = Protein binding in rat plasma assessed as fraction unbound at 2 uM; format: ADME, cell-free
# [5] = Protein binding in dog plasma assessed as fraction unbound at 2 uM; format: ADME, cell-free, Canis lupus familiaris
# [6] = species on record: Rattus norvegicus; assay: Displacement of [3H]D888 from L-type calcium channel verapamil binding site in rat brain at 10 uM measured after 120 mins by scintillation counting method
# [7] = Terminal half-life in dog at 0.3 mg/kg, iv via infusion for 0.5 hrs; format: ADME, organism-based, Canis lupus familiaris; details: in vivo, read-out: beta t1/2 (converted)
# In short: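 Dog IV pharmacokinetics, with half-life reported as two values: α (initial phase) and β (terminal phase) of the disposition profile.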
# [8] = biological target: Muscarinic acetylcholine receptor M3 (Homo sapiens) (UniProt P20309); assay: Antagonist activity at human M3 receptor expressed in CHOK1 cells assessed as inhibition of acetylcholine-induced calcium flux at 10 uM by fluorimetric method relative to control; format: functional, cell-based
# [9] = biological target: Glutamate NMDA receptor (Rattus norvegicus) (UniProt P35439+Q00959+Q00960+Q00961+Q62645+Q8VHN2+Q9R1M7); assay: Displacement of [3H]CGP 39653 from rat brain NMDA receptor at 10 uM after 60 mins by scintillation counting method
# [10] = biological target: Sodium-dependent dopamine transporter (Homo sapiens, UniProt Q01959); assay: Displacement of [3H]BTCP from recombinant human dopamine transporter after 120 mins by scintillation counting method
# [11] = Lipophilicity, log D of the compound at pH 7.4; format: physicochemical; details: buffer
# [12] = Clearance in iv dosed mouse plasma; format: ADME, organism-based
# [13] = tested on: Mus musculus; assay: Analgesic activity in mouse assessed as inhibition of formalin-induced pain at 0.28 to 5.4 mg/kg, iv pretreated for 90 mins followed by formalin addition measured up to 40 mins; format: functional, organism-based
# [14] = Clearance in rat blood at 0.3 mg/kg, iv via infusion for 1 hr; format: ADME, organism-based; details: whole blood
# In short: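 Blood clearance was calculated from the measured plasma clearance and the measured blood:plasma ratio.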
# [15] = biological target: monoamine oxidase (Homo sapiens, UniProt P21397+P27338); assay: Inhibition of monoamine oxidase (unknown origin) at 10 uM relative to control; format: protein assay
# [16] = biological target: Muscarinic acetylcholine receptor M2 (Homo sapiens) (UniProt P08172); assay: Antagonist activity at recombinant human M2 receptor expressed in CHOK1 cells assessed as inhibition of acetylcholine-induced cAMP accumulation at 10 uM measured after 10 mins by HTRF assay relative to control; format: functional, cell-based
# [17] = biological target: Peroxisome proliferator-activated receptor gamma (Homo sapiens) (UniProt P37231); assay: Displacement of [3H]rosiglitazone from recombinant human PPARgamma at 10 uM after 120 mins by scintillation counting method
# [18] = Displacement of [3H]diltiazem from L-type calcium channel diltiazem binding site in rat brain after 120 mins by scintillation counting method
# [19] = species on record: Homo sapiens; assay: Inhibition of neuronal type nAChR (unknown origin) at 10 uM by radioligand binding assay relative to control
# [20] = biological target: Cannabinoid receptor 1 (Homo sapiens) (UniProt P21554); assay: Antagonist activity at recombinant human CB1 receptor expressed in CHOK1 cells assessed as inhibition of CP 55940-induced cAMP accumulation at 10 uM after 20 mins by HTRF assay relative to control; format: functional, cell-based
# [21] = Half-life in iv dosed mouse; format: ADME, organism-based; details: in vivo
# [22] = biological target: Sodium channel protein type 11 subunit alpha (Homo sapiens, UniProt Q9UI33); assay: Inhibition of human Nav1.9 expressed in HEK cells by automated patchXpress electrophysiology method; format: cell-based
# [23] = Clearance in rat plasma at 0.3 mg/kg, iv via infusion for 1 hr; format: ADME, organism-based
# [24] = biological target: Sodium channel protein type 1 subunit alpha (Homo sapiens, UniProt P35498); assay: Inhibition of human Nav1.1 expressed in HEK cells by patch clamp electrophysiology method; format: cell-based
# [25] = biological target: Sodium channel protein type 4 subunit alpha (Homo sapiens, UniProt P35499); assay: Inhibition of human Nav1.4 expressed in HEK cells by patch clamp electrophysiology method; format: cell-based
# [26] = Unbound clearance rat plasma at 0.3 mg/kg, iv via infusion for 1 hr; format: ADME, organism-based; details: in vivo
# [27] = biological target: Muscarinic acetylcholine receptor M2 (Homo sapiens) (UniProt P08172); assay: Agonist activity at recombinant human M2 receptor expressed in CHOK1 cells assessed as increase in cAMP accumulation at 10 uM measured after 10 mins by HTRF assay relative to control; format: functional, cell-based
# [28] = Clearance in bile duct cannulated rat at 0.3 mg/kg, iv via infusion for 1 hr; format: ADME, organism-based; details: in vivo
# In short: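 Plasma clearance was taken from a study in bile duct cannulated rats.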
# [29] = biological target: Sodium channel protein type 3 subunit alpha (Homo sapiens, UniProt Q9NY46); assay: Inhibition of human Nav1.3 expressed in HEK cells by patch clamp electrophysiology method; format: cell-based
# [30] = Cytotoxicity against human THLE cells; format: cell-based
# [31] = biological target: Sodium-dependent noradrenaline transporter (Homo sapiens, UniProt P23975); assay: Displacement of [3H]nisoxetine from recombinant human norepinephrine transporter at 10 uM after 120 min by scintillation counting method
# [32] = biological target: Histamine H1 receptor (Homo sapiens) (UniProt P35367); assay: Displacement of [3H]pyrilamine from recombinant human H1 receptor at 10 uM after 60 mins by scintillation counting method
# [33] = biological target: Acetylcholinesterase (Homo sapiens) (UniProt P22303); assay: Inhibition of recombinant human AChE at 10 uM using acetylthiocholine as substrate measured after 30 mins by spectrophotometric method relative to control
# [34] = biological target: Prostaglandin G/H synthase 2 (Homo sapiens, UniProt P35354); assay: Inhibition of recombinant human COX2 using arachidonic acid as substrate measured after 5 mins by fluorescence assay
# [35] = biological target: Proto-oncogene tyrosine-protein kinase Src (Homo sapiens) (UniProt P12931); assay: Inhibition of recombinant human SRC at 10 uM using Ulight-Poly GAT[EAY(1:1:1)]n as substrate after 10 mins by LANCE assay
# [36] = biological target: Sodium channel protein type 8 subunit alpha (Rattus norvegicus, UniProt O88420); assay: Inhibition of rat Nav1.6 expressed in HEK cells by patch clamp electrophysiology method; format: cell-based
# [37] = species on record: Homo sapiens; assay: Inhibition of GABA-A receptor benzodiazepine site (unknown origin) at 10 uM by radioligand binding assay relative to control
# [38] = biological target: D(1A) dopamine receptor (Homo sapiens) (UniProt P21728); assay: Antagonist activity at recombinant human D1 receptor expressed in CHOK1 cells assessed as inhibition of dopamine-induced cAMP accumulation at 10 uM after 30 mins by HTRF assay relative to control; format: functional, cell-based
# [39] = species on record: Homo sapiens; assay: Inhibition of sodium channel site2 (unknown origin) at 10 uM by radioligand binding assay relative to control
# Sequence of Sodium-dependent dopamine transporter (Q01959 whole entry): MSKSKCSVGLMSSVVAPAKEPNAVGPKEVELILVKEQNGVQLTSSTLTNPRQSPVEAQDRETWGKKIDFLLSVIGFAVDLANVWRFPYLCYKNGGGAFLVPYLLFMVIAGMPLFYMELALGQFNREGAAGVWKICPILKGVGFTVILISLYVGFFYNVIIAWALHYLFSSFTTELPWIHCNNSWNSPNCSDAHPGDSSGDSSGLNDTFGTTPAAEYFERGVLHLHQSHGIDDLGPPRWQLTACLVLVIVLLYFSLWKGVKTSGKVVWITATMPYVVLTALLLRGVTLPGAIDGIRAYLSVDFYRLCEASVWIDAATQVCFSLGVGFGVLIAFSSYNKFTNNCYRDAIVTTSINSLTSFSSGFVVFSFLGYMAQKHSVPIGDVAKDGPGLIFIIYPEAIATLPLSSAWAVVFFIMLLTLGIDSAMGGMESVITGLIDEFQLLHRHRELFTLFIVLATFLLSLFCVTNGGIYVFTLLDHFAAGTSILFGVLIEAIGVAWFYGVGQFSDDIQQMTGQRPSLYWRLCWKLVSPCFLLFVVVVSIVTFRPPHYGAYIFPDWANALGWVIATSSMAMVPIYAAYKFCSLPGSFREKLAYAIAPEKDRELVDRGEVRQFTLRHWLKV
# Sequence of High affinity choline transporter 1 (Q9GZV3 whole entry, the tested form may be a part): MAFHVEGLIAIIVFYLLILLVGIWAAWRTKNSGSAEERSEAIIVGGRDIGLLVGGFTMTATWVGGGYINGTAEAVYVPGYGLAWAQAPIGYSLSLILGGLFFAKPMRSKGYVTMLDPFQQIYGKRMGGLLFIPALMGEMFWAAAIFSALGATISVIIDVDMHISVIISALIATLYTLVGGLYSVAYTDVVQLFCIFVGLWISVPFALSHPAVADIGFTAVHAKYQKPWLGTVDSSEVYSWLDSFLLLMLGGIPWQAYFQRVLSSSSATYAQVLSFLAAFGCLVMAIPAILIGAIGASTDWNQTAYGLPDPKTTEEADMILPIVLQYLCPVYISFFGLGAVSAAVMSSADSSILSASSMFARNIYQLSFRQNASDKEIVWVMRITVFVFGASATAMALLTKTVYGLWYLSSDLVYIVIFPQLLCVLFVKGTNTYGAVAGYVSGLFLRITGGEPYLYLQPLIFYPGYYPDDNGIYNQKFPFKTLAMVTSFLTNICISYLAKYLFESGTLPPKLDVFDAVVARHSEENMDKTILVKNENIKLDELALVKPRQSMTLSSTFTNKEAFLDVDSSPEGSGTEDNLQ
# Sequence of Muscarinic acetylcholine receptor M2 (Homo sapiens) (P08172 whole entry, the tested form may be a part): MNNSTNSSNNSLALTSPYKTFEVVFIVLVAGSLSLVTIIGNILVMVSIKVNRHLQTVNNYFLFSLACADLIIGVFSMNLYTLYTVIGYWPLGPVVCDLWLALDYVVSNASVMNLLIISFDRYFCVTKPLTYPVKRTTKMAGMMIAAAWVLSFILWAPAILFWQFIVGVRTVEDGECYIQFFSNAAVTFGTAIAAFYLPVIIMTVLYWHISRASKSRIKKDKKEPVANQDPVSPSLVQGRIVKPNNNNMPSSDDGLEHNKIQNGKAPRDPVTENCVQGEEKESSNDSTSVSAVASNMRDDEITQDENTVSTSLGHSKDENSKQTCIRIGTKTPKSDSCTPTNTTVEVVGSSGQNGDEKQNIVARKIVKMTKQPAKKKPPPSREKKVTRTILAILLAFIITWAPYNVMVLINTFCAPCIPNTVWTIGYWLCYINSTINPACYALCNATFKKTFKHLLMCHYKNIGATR
# Sequence of Proto-oncogene tyrosine-protein kinase Src (Homo sapiens) (P12931 2-536 limits assumed): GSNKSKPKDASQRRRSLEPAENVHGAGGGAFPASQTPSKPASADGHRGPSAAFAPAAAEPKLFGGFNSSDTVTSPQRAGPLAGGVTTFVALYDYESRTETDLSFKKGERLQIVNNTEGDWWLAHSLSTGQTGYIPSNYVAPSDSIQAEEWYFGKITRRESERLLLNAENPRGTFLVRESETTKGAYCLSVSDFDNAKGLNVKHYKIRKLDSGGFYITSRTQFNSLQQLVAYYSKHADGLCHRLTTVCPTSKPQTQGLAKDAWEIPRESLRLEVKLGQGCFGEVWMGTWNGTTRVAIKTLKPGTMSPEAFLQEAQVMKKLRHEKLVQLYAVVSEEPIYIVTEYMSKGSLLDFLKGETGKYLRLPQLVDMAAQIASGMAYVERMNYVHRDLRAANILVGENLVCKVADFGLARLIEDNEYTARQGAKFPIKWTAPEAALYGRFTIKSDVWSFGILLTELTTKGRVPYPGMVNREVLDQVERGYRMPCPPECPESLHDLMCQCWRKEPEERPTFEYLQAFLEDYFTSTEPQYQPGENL
# Sequence of Prostaglandin G/H synthase 2 (P35354 whole entry): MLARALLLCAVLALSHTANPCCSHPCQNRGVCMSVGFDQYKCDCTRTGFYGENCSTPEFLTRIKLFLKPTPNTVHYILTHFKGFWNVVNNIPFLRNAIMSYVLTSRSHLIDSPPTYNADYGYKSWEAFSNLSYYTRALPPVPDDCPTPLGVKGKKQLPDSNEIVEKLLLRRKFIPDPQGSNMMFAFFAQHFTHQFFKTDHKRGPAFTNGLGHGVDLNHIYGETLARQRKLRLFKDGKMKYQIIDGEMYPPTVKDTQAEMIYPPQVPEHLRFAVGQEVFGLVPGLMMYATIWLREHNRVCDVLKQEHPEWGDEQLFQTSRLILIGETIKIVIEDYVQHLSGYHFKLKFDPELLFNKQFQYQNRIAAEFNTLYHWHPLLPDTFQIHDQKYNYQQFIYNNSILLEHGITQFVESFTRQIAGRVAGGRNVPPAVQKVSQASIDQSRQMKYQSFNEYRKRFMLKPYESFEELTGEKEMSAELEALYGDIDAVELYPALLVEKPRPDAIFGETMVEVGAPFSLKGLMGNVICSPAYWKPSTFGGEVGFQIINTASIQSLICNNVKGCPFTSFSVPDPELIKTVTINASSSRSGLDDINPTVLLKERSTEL
# Sequence of Acetylcholinesterase (Homo sapiens) (P22303 whole entry): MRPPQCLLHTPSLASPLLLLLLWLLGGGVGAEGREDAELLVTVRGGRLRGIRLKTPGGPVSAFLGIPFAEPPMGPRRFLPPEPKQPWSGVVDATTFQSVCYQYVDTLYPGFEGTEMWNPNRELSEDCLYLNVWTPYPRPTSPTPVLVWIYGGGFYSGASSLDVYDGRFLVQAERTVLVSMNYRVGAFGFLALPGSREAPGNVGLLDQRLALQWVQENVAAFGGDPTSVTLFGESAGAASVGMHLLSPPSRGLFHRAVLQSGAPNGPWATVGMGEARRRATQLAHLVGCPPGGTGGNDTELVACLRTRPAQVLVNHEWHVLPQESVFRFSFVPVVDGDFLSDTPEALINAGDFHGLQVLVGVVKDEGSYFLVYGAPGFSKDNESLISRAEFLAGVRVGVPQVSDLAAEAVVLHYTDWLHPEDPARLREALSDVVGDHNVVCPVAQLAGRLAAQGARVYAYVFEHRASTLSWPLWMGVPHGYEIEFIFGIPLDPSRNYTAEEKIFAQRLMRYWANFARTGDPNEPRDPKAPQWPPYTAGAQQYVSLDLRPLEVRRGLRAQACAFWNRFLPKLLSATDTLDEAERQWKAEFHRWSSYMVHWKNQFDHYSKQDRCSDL
# Sequence of Histamine H1 receptor (Homo sapiens) (P35367 whole entry): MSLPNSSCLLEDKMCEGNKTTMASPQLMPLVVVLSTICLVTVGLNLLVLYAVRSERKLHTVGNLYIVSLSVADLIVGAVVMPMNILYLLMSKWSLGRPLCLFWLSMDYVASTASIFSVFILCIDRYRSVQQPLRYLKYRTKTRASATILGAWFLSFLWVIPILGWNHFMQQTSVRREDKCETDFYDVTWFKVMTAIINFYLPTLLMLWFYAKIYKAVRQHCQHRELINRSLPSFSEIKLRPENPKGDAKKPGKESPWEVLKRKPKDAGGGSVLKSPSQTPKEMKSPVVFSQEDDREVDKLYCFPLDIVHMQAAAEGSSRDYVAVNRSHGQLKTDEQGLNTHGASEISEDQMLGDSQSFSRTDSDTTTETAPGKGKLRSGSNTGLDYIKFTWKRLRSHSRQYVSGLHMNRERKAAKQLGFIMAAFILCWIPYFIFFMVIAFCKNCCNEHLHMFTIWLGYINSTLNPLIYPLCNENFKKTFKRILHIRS
# Sequence of Histamine H2 receptor (Homo sapiens) (P25021 whole entry): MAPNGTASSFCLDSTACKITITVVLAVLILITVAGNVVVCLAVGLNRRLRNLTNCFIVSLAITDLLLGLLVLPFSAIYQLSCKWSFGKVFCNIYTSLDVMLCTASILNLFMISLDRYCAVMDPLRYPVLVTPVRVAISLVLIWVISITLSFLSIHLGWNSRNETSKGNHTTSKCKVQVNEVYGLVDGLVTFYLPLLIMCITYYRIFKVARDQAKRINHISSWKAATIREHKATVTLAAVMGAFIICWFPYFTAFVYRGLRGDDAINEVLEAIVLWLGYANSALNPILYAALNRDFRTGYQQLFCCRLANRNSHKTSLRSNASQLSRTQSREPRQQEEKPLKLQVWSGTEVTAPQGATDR
# Sequence of Muscarinic acetylcholine receptor M3 (Homo sapiens) (P20309 whole entry, looked up): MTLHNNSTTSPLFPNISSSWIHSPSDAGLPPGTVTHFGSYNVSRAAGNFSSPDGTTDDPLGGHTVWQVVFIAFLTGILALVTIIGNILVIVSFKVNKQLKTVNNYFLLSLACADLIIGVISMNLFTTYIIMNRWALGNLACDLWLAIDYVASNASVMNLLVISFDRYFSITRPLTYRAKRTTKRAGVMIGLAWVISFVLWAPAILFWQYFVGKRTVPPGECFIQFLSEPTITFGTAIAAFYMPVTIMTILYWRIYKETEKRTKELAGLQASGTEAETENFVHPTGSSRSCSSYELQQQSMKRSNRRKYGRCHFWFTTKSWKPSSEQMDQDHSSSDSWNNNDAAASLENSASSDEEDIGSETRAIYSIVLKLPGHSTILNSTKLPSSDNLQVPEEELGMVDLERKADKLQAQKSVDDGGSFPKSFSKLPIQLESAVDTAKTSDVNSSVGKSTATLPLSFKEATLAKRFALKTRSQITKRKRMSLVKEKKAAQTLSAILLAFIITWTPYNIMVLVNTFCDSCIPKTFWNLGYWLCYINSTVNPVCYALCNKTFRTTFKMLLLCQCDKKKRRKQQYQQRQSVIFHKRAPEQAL
smiles,measurement,setting,value
N#Cc1cc(S(=O)(=O)Nc2ncns2)ccc1Oc1ccc(-c2cccc(C(F)(F)F)c2)cc1-c1ccnc(CNCCC2CCNCC2)c1,Activity,[1],-4%
same,IC50,[2],0.12 µM
same,Ki,[2],0.068 µM
same,CL renal at 0.5 h,[3],0.0012 mL/min/kg
same,fraction unbound at 2 µM,[4],0.002
same,fraction unbound at 2 µM,[5],0.003
same,inhibition,[6],35%
same,half-life,[7],5.9 h
same,inhibition,[8],29%
same,inhibition,[9],21%
same,IC50,[10],4.01 µM
same,Ki,[10],2.12 µM
same,logD,[11],2.37 to 2.4
same,clearance,[12],36.5 mL/min/kg
same,inhibition,[13],inactive
same,clearance,[14],178 mL/min/kg
same,inhibition at 10 µM,[15],16%
same,inhibition,[16],24%
same,inhibition,[17],33.4%
same,IC50,[18],5.3 µM
same,Ki,[18],4.12 µM
same,inhibition,[19],34%
same,inhibition,[20],11%
same,half-life,[21],0.66 h
same,IC50,[22],> 10 µM
same,clearance,[23],83.1 mL/min/kg
same,IC50,[24],0.309 to 0.314 µM
same,IC50,[25],1.45 µM
same,CL free,[26],30218 mL/min/kg
same,Activity,[27],-9%
same,clearance,[28],59.8 mL/min/kg
same,IC50,[29],6.44 to 11.5 µM
same,IC50,[30],108 µM
same,inhibition,[31],80%
same,inhibition,[32],29%
same,inhibition,[33],15%
same,IC50,[34],3.65 µM
same,inhibition,[35],9%
same,IC50,[36],0.00501 µM
same,inhibition,[37],35%
same,inhibition,[38],30%
same,inhibition,[39],92%

# Source: ChEMBL document CHEMBL4177603 (Bioorg Med Chem Lett, 2017)
